Results on 31 compounds are retold here after ChEMBL document CHEMBL1122987, “Synthesis and central dopaminergic effects of N-(4,6-dimethyl-2-pyridinyl)benzamides” (1985).

The species entered for assay [1] is Mus musculus. Description: Antipsychotic effect was tested against motility scores in naive mice at a control value of 815. It counts as functional.
The species named for assay [2] is Mus musculus. Description: Antipsychotic effect was tested against motility scores in reserpinized mice at a control value of 11; toxic. Format: functional, organism-based.
Assay [3] is filed under the species Mus musculus. Description: Antipsychotic effect was tested against motility scores in reserpinized mice at a control value of 11. It counts as functional.
For assay [4], the species on record is Mus musculus. Description: Motility against number of interrupted beams in 1 hour in naive mice by 9 determinations. It counts as functional.
The species entered for assay [5] is Mus musculus. Kind of assay: Motility against number of interrupted beams in 1 hour in reserpine treated mice by 4 determinations. It counts as functional.
The species entered for assay [6] is Mus musculus. Description: Motility against number of interrupted beams in 1 hr in reserpine & apomorphine treated mice by 9 determinations. It counts as functional. The procedure, abridged: (§1)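 Mice reserpinized (10 mg/kg ip), then apomorphine 2 mg/kg ip given 20 h later; benzamide dosed 1 h before apomorphine. Individual photocell beam interruptions recorded for 60 min after apomorphine. Controls received acacia gum aqueous suspension; means ± SEM, Student's t test vs controls.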

For assay [7], the species on record is Rattus norvegicus. Description: Compound was evaluated for the homovanillic acid levels of rats corpus striata by 7 determinations. Format: functional. The procedure, abridged:
(§2)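 Male Wistar C.F. rats (200 ± 20 g); corpus striatum removed 5 h after dosing, HVA extracted from tissue and measured fluorimetrically, expressed as µg/g. Controls got acacia gum suspension; means ± SEM, Student's t test vs controls.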

For assay [8], the species on record is Rattus norvegicus. Description: Compound was evaluated for the homovanillic acid levels of rats limbic system by 7 determinations. Format: functional. The essentials:
(§3)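 Male Wistar C.F. rats (200 ± 20 g); limbic system dissected 5 h post-dose, HVA extracted and determined by fluorimetry (µg/g tissue). Vehicle controls received acacia gum aqueous suspension; means ± SEM, Student's t test.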

Assay [9] is filed under the species Mus musculus. Kind of assay: Motility against number of interrupted beams in 1 hour in reserpine treated mice by 13 determinations. It counts as functional.
The species named for assay [10] is Mus musculus. Description: Motility against number of interrupted beams in 1 hr in reserpine & apomorphine treated mice by 11 determinations. It counts as functional. The essentials:
as §1

The species named for assay [11] is Rattus norvegicus. Description: Compound was evaluated for the homovanillic acid levels of rats corpus striata by 18 determinations. It counts as functional. The essentials: as §2
The species entered for assay [12] is Rattus norvegicus. Description: Compound was evaluated for the homovanillic acid levels of rats limbic system by 17 determinations. Format: functional. The essentials:
as §3

For assay [13], the species on record is Mus musculus. Kind of assay: Motility against number of interrupted beams in 1 hour in naive mice by 15 determinations. Format: functional.
Assay [14] is filed under the species Mus musculus. Description: Motility of the Compound was tested against number of interrupted beams in 1 hour in naive mice by 10 determinations. It counts as functional.
The species named for assay [15] is Mus musculus. Description: Motility of the Compound was tested against number of interrupted beams in 1 hr in reserpine & apomorphine treated mice by 12 determinations. Format: functional. The procedure, abridged:
as §1

The species entered for assay [16] is Rattus norvegicus. Kind of assay: Compound was evaluated for the homovanillic acid levels of rats limbic system by 8 determinations. It counts as functional. The procedure, abridged: as §3
For assay [17], the species on record is Mus musculus. Kind of assay: Motility against number of interrupted beams in 1 hour in naive mice by 10 determinations. Format: functional.
For assay [18], the species on record is Rattus norvegicus. Kind of assay: Compound was evaluated for the homovanillic acid levels of rats Corpus striata by 7 determinations. It counts as functional. The procedure, abridged: as §2
The species named for assay [19] is Rattus norvegicus. Kind of assay: Compound was evaluated for the homovanillic acid levels of rats limbic system by 6 determinations. It counts as functional. The procedure, abridged:
as §3

Assay [20] is filed under the species Mus musculus. Description: Motility of the Compound was tested against number of interrupted beams in 1 hour in reserpine treated mice by 8 determinations. Format: functional.
The species entered for assay [21] is Mus musculus. Description: Motility of the Compound was tested against number of interrupted beams in 1 hr in reserpine & apomorphine treated mice by 14 determinations. Format: functional. The essentials:
as §1

Assay [22] is filed under the species Mus musculus. Kind of assay: Motility against number of interrupted beams in 1 hour in naive mice by 13 determinations. It counts as functional.
The species named for assay [23] is Rattus norvegicus. Description: Compound Evaluated for the homovanillic acid levels of rats corpus striata by 12 determinations. It counts as functional. The essentials: as §2
Assay [24] is filed under the species Rattus norvegicus. Kind of assay: Compound Evaluated for the homovanillic acid levels of rats limbic system by 12 determinations. It counts as functional. The essentials:
as §3

For assay [25], the species on record is Mus musculus. Kind of assay: Motility against number of interrupted beams in 1 hour in reserpine treated mice by 9 determinations. Format: functional.
The species entered for assay [26] is Mus musculus. Kind of assay: Motility against number of interrupted beams in 1 hr in reserpine & apomorphine treated mice by 21 determinations. It counts as functional. The essentials:
as §1

The species entered for assay [27] is Rattus norvegicus. Kind of assay: Compound was evaluated for the homovanillic acid levels of rats corpus striata by 14 determinations. It counts as functional. The essentials:
as §2

Assay [28] is filed under the species Rattus norvegicus. Kind of assay: Compound was evaluated for the homovanillic acid levels of rats limbic system by 15 determinations. Format: functional. The essentials:
as §3

The species entered for assay [29] is Mus musculus. Kind of assay: Motility against number of interrupted beams in 1 hour in reserpine treated mice by 4 determinations. It counts as functional.
The species named for assay [30] is Mus musculus. Description: Motility against number of interrupted beams in 1 hr in reserpine & apomorphine treated mice by 10 determinations. Format: functional. The procedure, abridged: as §1
The species named for assay [31] is Rattus norvegicus. Kind of assay: Compound was evaluated for the homovanillic acid levels of rats corpus striata by 11 determinations. Format: functional. The essentials:
as §2

For the compound `Cc1cc(C)nc(N(C)C(=O)c2ccccc2)c1`, the Motility is 796 in the assay filed under Mus musculus [1] and “Toxic” in the assay filed under Mus musculus [2].
Consider `Cc1cc(C)nc(NC(=O)c2ccc(F)cc2)c1`, for which the Motility came to 291 in the assay listed under Mus musculus [1]; 113 in the assay filed under Mus musculus [3]; 299 in the assay listed under Mus musculus [4]; 118.2 in the assay filed under Mus musculus [5]; 491 in the assay listed under Mus musculus [6]. For the same compound, the figures for the HVA level in the assay listed under Rattus norvegicus [7] and in the assay filed under Rattus norvegicus [8] were 0.667 µg/g and 0.194 µg/g, respectively.
Take `Cc1cc(C)nc(NC(=O)c2cccc(Cl)c2)c1`: the Motility in the assay listed under Mus musculus [1] was 617; in the assay listed under Mus musculus [3] it was 52; in the assay listed under Mus musculus [9], 41.2; in the assay listed under Mus musculus [10] it was 727; in the assay listed under Mus musculus [13], 577. Moreover, the HVA level in the assay filed under Rattus norvegicus [11] turned out to be 0.396 µg/g; in the assay filed under Rattus norvegicus [12], 0.141 µg/g.
Turning to `COc1ccc(Cl)cc1C(=O)Nc1cc(C)cc(C)n1`, the Motility was determined as 748 in the assay listed under Mus musculus [1] and 19 in the assay listed under Mus musculus [3].
For `Cc1cc(C)nc(NC(=O)c2ccc([N+](=O)[O-])cc2)c1` the same measures were 746 and 0.
For `Cc1cc(C)nc(NC(=O)c2ccccc2O)c1` the same measures were 747 and 0.
`Cc1cc(C)nc(NC(=O)c2cccc([N+](=O)[O-])c2)c1`: the results for the Motility in the assay filed under Mus musculus [1] and in the assay filed under Mus musculus [3] were 634 and 15, respectively.
For `COc1ccc(C(=O)Nc2cc(C)cc(C)n2)cc1` the same measures were 456 and 0.
The matching figures for `CC(=O)Nc1ccc(C(=O)Nc2cc(C)cc(C)n2)cc1`: 522 and 12.
For `CCOc1ccc(C(=O)Nc2cc(C)cc(C)n2)cc1` the same measures were 552 and 4.
On to `CCN(CC)CCNC(=O)c1cc(Cl)c(N)cc1OC` [METOCLOPRAMIDE], for which the Motility is reported as 126 in the assay listed under Mus musculus [14] and 63 in the assay listed under Mus musculus [15]. Besides, the HVA level in the assay filed under Rattus norvegicus [7] came to 2.531 µg/g; in the assay listed under Rattus norvegicus [16], 0.618 µg/g.
As for `CCN1CCCC1CNC(=O)c1cc(S(=O)(=O)CC)ccc1OC` (stereo unspecified) [SULTOPRIDE], the Motility was determined as 135 in the assay listed under Mus musculus [17] and 152 in the assay filed under Mus musculus [10]. Moreover, the HVA level was determined as 1.898 µg/g in the assay filed under Rattus norvegicus [18] and 0.493 µg/g in the assay listed under Rattus norvegicus [19].
As for `Cc1cc(C)nc(NC(=O)c2ccccc2)c1`, the Motility is given as 450 in the assay filed under Mus musculus [1]; 83 in the assay filed under Mus musculus [3]; 85.1 in the assay filed under Mus musculus [20]; 642 in the assay listed under Mus musculus [21]; 427 in the assay listed under Mus musculus [22]. Also, the HVA level in the assay listed under Rattus norvegicus [23] turned out to be 0.504 µg/g; in the assay filed under Rattus norvegicus [24] it was 0.297 µg/g.
For the compound `COc1ccc(S(C)(=O)=O)cc1C(=O)Nc1cc(C)cc(C)n1`, the figures for the Motility in the assay filed under Mus musculus [1] and in the assay filed under Mus musculus [3] were 755 and 2, respectively.
In the case of `Cc1cc(C)nc(NC(=O)c2ccc(Cl)cc2)c1`, the Motility is on record as 630 in the assay listed under Mus musculus [1]; 72 in the assay filed under Mus musculus [3]; 619 in the assay listed under Mus musculus [17]; 73.4 in the assay listed under Mus musculus [25]; 577 in the assay listed under Mus musculus [26]. The HVA level in the assay listed under Rattus norvegicus [27] is 0.644 µg/g; in the assay filed under Rattus norvegicus [28], 0.355 µg/g.
Take `Cc1cc(C)nc(NC(=O)c2ccc(Br)cc2)c1`: the Motility in the assay filed under Mus musculus [1] was determined as 797; in the assay listed under Mus musculus [3], 0.
For `COc1ccccc1C(=O)Nc1cc(C)cc(C)n1` the same measures were 646 and 7.
The matching figures for `CCN(C(=O)c1ccccc1)c1cc(C)cc(C)n1`: 914 and 31.
`Cc1cc(C)nc(NC(=O)c2ccc(N)cc2)c1`: the Motility in the assay filed under Mus musculus [1] was found to be 337; in the assay listed under Mus musculus [3], 9; in the assay filed under Mus musculus [17] it was 439; in the assay filed under Mus musculus [29] it was 0; in the assay filed under Mus musculus [30] it was 385. The HVA level was 0.308 µg/g in the assay filed under Rattus norvegicus [31] and 0.268 µg/g in the assay listed under Rattus norvegicus [8].
On to `CCCN(C(=O)c1ccccc1)c1cc(C)cc(C)n1`, for which the Motility is 780 in the assay listed under Mus musculus [1] and 8 in the assay listed under Mus musculus [3].
Take `COc1cccc(C(=O)Nc2cc(C)cc(C)n2)c1`: the results for the Motility in the assay listed under Mus musculus [1] and in the assay listed under Mus musculus [3] were 822 and 0, respectively.
The matching figures for `CCN(C(=O)c1ccc(F)cc1)c1cc(C)cc(C)n1`: 965 and 29.
`Cc1cc(C)nc(NC(=O)c2ccccc2Cl)c1`: the Motility in the assay filed under Mus musculus [1] is 875; in the assay filed under Mus musculus [3] it was 4.
The matching figures for `CCS(=O)(=O)c1ccc(OC)c(C(=O)Nc2cc(C)cc(C)n2)c1`: 841 and 16.
The matching figures for `Cc1cc(C)nc(NC(=O)c2cccc(N)c2)c1`: 652 and 4.
For `CC(=O)Nc1cccc(C(=O)Nc2cc(C)cc(C)n2)c1` the same measures were 777 and 8.
As for `CCN(C(=O)c1cccc(Cl)c1)c1cc(C)cc(C)n1`, the Motility in the assay listed under Mus musculus [1] was 941; in the assay filed under Mus musculus [3], 21.
The matching figures for `Cc1cc(C)nc(NC(=O)c2cccc(Br)c2)c1`: 826 and 21.
The matching figures for `Cc1cccc(C(=O)Nc2cc(C)cc(C)n2)c1`: 505 and 0.
`Cc1cc(C)nc(NC(=O)c2cccc(C(F)(F)F)c2)c1`: the Motility in the assay filed under Mus musculus [1] was 661; in the assay listed under Mus musculus [3], 4.
For `CSc1ccc(C(=O)Nc2cc(C)cc(C)n2)cc1` the same measures were 770 and 0.
